Compound activity (PubChem BioAssay)
Shown are actives, neighbours in structure and some others; about 3.5% of the full set was active somewhere.
PglD DTNB = PglD (C. jejuni) enzyme inhibition; purified PglD enzyme, DTNB colorimetric CoA detection; inhibition, % at 12.5 µM; 360,000 tested, 0.098% active; AID 602405; in the data active = inhibition above about 16%, passing the limit was not always enough; inconclusive = no clear call, values can overlap the other calls
DENV2 CPE = DENV2-induced cell death inhibition. AID 651640. DENV2-infected cells, cytopathic effect rescue, plate reader. CPE inhibition, % at 9.99 µM. 350,000 tested, 1.7% active; in the data active = CPE inhibition above about 20%, passing the limit was not always enough; inconclusive = no clear call, values can overlap the other calls; tested in BHK-21 cells
FN deposit inh = fibronectin deposition inhibition | AH1F fibroblasts, Alexa488-fibronectin deposition fluorescence, overnight | inhibition, % at 12.6 µM | 350,000 tested, 0.086% active | AID 743247;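 active = mean inhibition across replicates of 30% or more, regardless of how many single replicates reach that level; inconclusive = mean under 30% yet at least half of replicates reach 30%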
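Material: AH1F fibroblasts assembling fluorescent fibronectin matrix; amount: 10000 AH1F cells/well; medium: DMEM, 2% serum; reagent: Alexa488-fibronectin, 24 nM final in well; dosing: single compound dose, delivered by pin transfer; incubation: 1 h adhesion, overnight exposure; detection: fluorescence after three HBSS washes, excitation 485 nm, emission 525 nm; measure: fibronectin deposition inhibition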
Env fusion inh = blocks HIV Env-driven cell-cell fusion; HeLa-JRFL Env/CEM21 cell fusion, luciferase; inhibition, % at 12.3 µM; 360,000 tested, 1.1% active;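 active = mean replicate inhibition score of at least 50 and every replicate individually at or above 50; inconclusive = only one of the two criteria met; inactive = mean below 50 and not all replicates reaching 50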
PGC1a acetyl inh = lowers PGC1a acetylation signal in U2OS cells; AlphaScreen anti-acetyl-lysine; with virally co-expressed GCN5 acetyltransferase; 350,000 tested, 0.17% active; inhibition, % at 15.6 µM; AID 651687;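 active = every replicate shows inhibition of at least 40%; inconclusive = mean inhibition at least 40% but some replicate below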
rRNA inh HTS = inhibits bacterial ribosomal RNA function over humanized ribosomes | E. coli WT GFP vs humanized-ribosome RFP mutants, fluorescence, 24 h; active compounds read low; DMSO median 0, no signal -100 | GFP signal change (wild-type ribosome), % (test concentration not listed) | 350,000 tested, 1.6% active;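 active = significant combined selectivity score with lowered wild-type GFP, culture density cut under 30%, mutant RFP and density less affected; inactive = any of these conditions unmet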
AID977621 = wild-type E. coli growth inhibition versus H69 humanized strain – H69 mutant RFP, wild-type GFP, cherry-pick, dose response; shares compounds with rRNA inh HTS; fluorescence, 24 h; activity change, negative = inhibition at 50 µM; 1,900 tested, under 10 active; AID 977621;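 active = Wild-type ribosome reporter drop at least double the humanized mutant ribosome reporter drop, growth loss under a set limit; inconclusive = no clear call, values can overlap the other calls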;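 also: wild-type GFP and H69 mutant RFP strains grown together 50/50 in each well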
AID977628 = E. coli growth inhibition, wild-type GFP versus h24 humanized RFP strain, dose response, h24 mutant RFP vs wild-type GFP, cherry-pick | AID 977628 | shares compounds with rRNA inh HTS | 1,900 tested, under 10 active | E. coli WT GFP strain growth, fluorescence, 24 h | activity change, negative = inhibition at 50 µM;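 active = compound lowering the normal-ribosome reporter at least twice as much as the humanized-ribosome reporter, growth loss under a set limit; inconclusive = no clear call, values can overlap the other calls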;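 also: wild-type GFP and h24 humanized RFP strains co-cultured 1 to 1 per well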
Each line names hits and unclear results; the compound was inactive in the other large screens (follow-up assays come after a bar, where shown); ! = repeats disagree.

O=C(c1ccc2c(c1)OCO2)N1CCCCN2[C@H](C1)[C@@H](c1ccc(-c3ccccc3)cc1)[C@@H]2CO	none (no result: FN deposit inh, Env fusion inh)
COc1ccc2c(CC(=O)NCc3ccc4c(c3)OCO4)coc2c1	rRNA inh HTS -25 (no result: FN deposit inh, Env fusion inh, PGC1a acetyl inh) | AID977621 inactive | AID977628 inconclusive
C[C@@H]1CN([C@H](C)CO)S(=O)(=O)c2ccc(C3=CCCC3)cc2O[C@H]1CN(C)C(=O)C1CCOCC1	none
Cc1cccc(N2CCN(Cc3nc(-c4ccc(F)cc4F)oc3C)CC2)n1	rRNA inh HTS -34 | AID977621 inactive | AID977628 inactive
CCOc1ccc(CCNC(=O)CN2C(=O)CCSc3ccccc32)cc1	rRNA inh HTS -20 | AID977628 inconclusive
COc1ccccc1CN1Cc2ccccc2Oc2ccccc2S1(=O)=O	rRNA inh HTS -27 (no result: PglD DTNB, PGC1a acetyl inh) | AID977621 inconclusive
C[C@H]1CCCCO[C@@H](CN(C)C(=O)Nc2ccc(C(F)(F)F)cc2)[C@@H](C)CN([C@@H](C)CO)C(=O)c2cc(NC(=O)Cc3ccccc3)ccc2O1	none (no result: FN deposit inh)
C=CCNc1ccc2c(c1)OC[C@H](CC(C)C)NS2(=O)=O	rRNA inh HTS -23 (no result: PglD DTNB, PGC1a acetyl inh) | AID977621 inconclusive
Cc1ccc(S(=O)(=O)N(C)c2cc(S(=O)(=O)Nc3ccncc3)c(C)cc2C)cc1	none (no result: PglD DTNB, DENV2 CPE, PGC1a acetyl inh, rRNA inh HTS)
OCCC1CN(Cc2cnc(-c3ccc(Cl)cc3)nc2)CCN1C1CCCCC1 (centres undefined)	DENV2 CPE 50, rRNA inh HTS -18 (no result: PglD DTNB, PGC1a acetyl inh) | AID977621 inactive | AID977628 inactive
CCN(CC)CCNC(=O)c1cc2cc3ccc(OC)cc3nc2o1	rRNA inh HTS -19 | AID977621 inactive | AID977628 inconclusive
O=C(C[C@@H]1C[C@H]2c3cc(NC(=O)c4cccnc4)ccc3O[C@H]2[C@@H](CO)O1)NCc1ccncc1	none (no result: Env fusion inh)
COc1ccccc1/C=C/c1nc(S(=O)(=O)c2ccccc2)c(NCCN(C)C)o1	none (no result: PGC1a acetyl inh)
COC(=O)c1ccc2[nH]c3cccc(/C(=C/c4ccccc4)c4ccccc4)c3c2c1	none
c1ccc2c(c1)nc(N1CCCCCC1)c1ccccc12	rRNA inh HTS -31 (no result: PglD DTNB, PGC1a acetyl inh) | AID977621 inactive
CC(=O)N1[C@@H]2Cn3c(ccc(-c4ccccc4)c3=O)[C@H]1[C@@H](C(=O)NC1Cc3ccccc3C1)[C@@H]2CO	none (no result: DENV2 CPE, FN deposit inh, Env fusion inh, PGC1a acetyl inh)
NC(=O)c1ccc(NC(=O)COC(=O)c2cc([N+](=O)[O-])ccc2N2CCOCC2)cc1	none (no result: PglD DTNB, FN deposit inh, PGC1a acetyl inh)
CCOc1nc(-c2ccccc2O)nc2ccccc12	none (no result: PglD DTNB, FN deposit inh, Env fusion inh, PGC1a acetyl inh)
CN1N=C2c3ccccc3CCC2C1c1ccc(F)cc1 (centres undefined)	rRNA inh HTS -16 | AID977621 inactive | AID977628 inconclusive
Cc1cccc(OCCNc2ncccc2[N+](=O)[O-])c1	rRNA inh HTS -17 (no result: PglD DTNB, FN deposit inh) | AID977621 inconclusive
COc1ccc(NC(=O)CSc2n[nH]c(-c3ccncc3)n2)c([N+](=O)[O-])c1	rRNA inh HTS -18 (no result: FN deposit inh) | AID977621 inconclusive | AID977628 inactive
CCCCn1c(SCC(=O)NCc2ccco2)nc2c(sc3ccccc32)c1=O	none (no result: DENV2 CPE, PGC1a acetyl inh, rRNA inh HTS)
C[C@H](CO)N1C[C@H](C)[C@@H](CN(C)Cc2ccc(-c3ccccc3)cc2)Oc2ccc(NC(=O)CCCN(C)C)cc2C1=O	none (no result: Env fusion inh)
Cc1ccc(S(=O)(=O)N2CC[C@H]3[C@@H](CO)N(C)c4ccc(-c5ccc(C#N)cc5)cc4[C@H]32)cc1	DENV2 CPE inconclusive (no result: Env fusion inh)
CCNC(=O)C[C@@H]1CC[C@@H]2[C@@H](COc3ccc(NC(=O)c4ccccc4Cl)cc3C(=O)N2C)O1	none (no result: FN deposit inh, rRNA inh HTS)
